Tested on: MS2 coat protein
Assay: apparent Kd, MS2 coat protein; higher = weaker binding; RNA-MaP array; FMN 200 µM where present
Procedure, shortened: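 The apparent Kd comes from binding curves fitted cluster by cluster, filtered, and summarised as a median. Those curves followed SNAP-549-labelled MS2 coat protein from 0.7 or 1.5 nM, doubling to 3 µM, on Illumina sequencing-chip clusters where stalled E. coli RNA polymerase had transcribed the designs, without and then with constant ligand. The buffer was 100 mM Tris-HCl pH 7.5, 80 mM KCl, 4 mM MgCl2, BSA, DTT, yeast tRNA and Tween-20, and green signal was normalised to red-channel RNA signal and control-cluster median Fmax.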

[1] = designed as: OFF switch for flavin mononucleotide, no ligand
[2] = ligand present: flavin mononucleotide, designed as: OFF switch for flavin mononucleotide
[3] = designed as: ON switch for flavin mononucleotide, no ligand
[4] = ligand present: flavin mononucleotide, designed as: ON switch for flavin mononucleotide

Sequence	apparent Kd [1] [nM]	apparent Kd [2] [nM]	apparent Kd [3] [nM]	apparent Kd [4] [nM]
UUAAAUCAUGUAGGAUAUGCAUGGCGAAGCUACGCAGAAGGACAUGAGGAUCACCCAUGUUAUAGCUACCAAGUAAGGUGGCAA	77.9	236		
ACACAUGAGGAUCACCCAUGUACUCGACACAUUCAUUGGGCACAGGAUAUACGGUGAAGUCUUUCGUAGAAGGGUGCUAGUGUG			84	18.4
UGAGACCUCACAGGAUAUGCUGGACUUUGUCCAGCAGAAGGGUGAAAACAUGAGGAUCACCCAUGUAUGGUCUCCAAAUUUAAU			164	12.7
GUCGGAUGUAUAGGAUAUCGACUGGAUAACAGUCGAGAAGGAUACAUGAGGAUCACCCAUGUAAUAAUAAUAAUAAUAACCGAC	12.8	24.6		
GCAUGAUACUAGGAUAUCAGCAUACUUCAAUGUUGAGAAGGAGUAACAUGAGGAUCACCCAUGUAUCCAACAUG	59.4	166		
CCUCCACAUGAGGAUCACCCAUGUCAGGAUAUCGUGUGUUUUUUUUCGGUCGUGCGUGCGAGAAGGGACGUCUU	25.9	29.7		
UGUGUGAGACAGGAUAUGCCGGAUAUAGUACUGGUAGAAGGGUCUACAUGAGGAUCACCCAUGUGGCCGGCCGG	16.8	25		
AUUUAGUGCGAGAAGGCGUGGUCACAUGAGGAUCACCCAUGUCAGUACACGAGGAUAUCGAUUCGCUGUGUAAACACAAGCGAC			80.7	6.67
UCUAUCAGAGGAUAUACAUGAGGAUCACCCAUGUCAGUCGAACGGGAUGGAAGGUUAGGUAGAAGGUUGUAGAU	39.8	41.2		
ACAUACAUUCGAGGAUAUCGGUGAACAAAUUAACGAGAAGGCGAUAUAAUUUUUAAUCUUAUGAACAUGAGGAUCACCCAUGUA			22.3	20.4
AGGUAACAUGAGGAUCACCCAUGUCAGGAUAUCAGUAAGAUGAGUAUAGAAGAGAGUAUGAGAAGGGACUAUAU	31	25.6		
AUAUAUAUAUAGAAGGUGCCAGCGAGAGCUGCACAUGAGGAUCACCCAUGUUGUCGGUGACGACGCAAGGAUAUAUAUAUAUAU			34	15.4
AAUCCACAUGAGGAUCACCCAUGUCAGGAAAUGACAGGAUAUAGCGAAAAAAAAAAAAAGCUAGAAGGGUCUAAUU			175	67.5
CCGCGCUGUCGAGAGGAUAUGCGGUGAUGGACAUGAGGAUCACCCAUGUUAGCGAUAGCAUUACUGUAGAAGGCUCUACGGCGGC			16.6	17.3
GGAUGAUUAAUAGGAUAUUAGUUGUAAAAUGGUUAAGAAGGAUUAAUGAUUUAAACGACCAGUUACAUGAGGAUCACCCAUGUA			21.6	18.9
GUAUAUAGUGUGAGGAUAUGCUGGUCCUUGGAUCAGCAGAAGGCACAUGAGGAUCACCCAUGUAGUUAAAUAUG	26.8	100		
GCGUUGAACGAGAAGGCCAAUACAUGAGGAUCACCCAUGUUAAGUUGUUUUGGAGGAUAUCGAACACAUUCAAUAUUGCAACGC	6.06	5.65		
UAAAAGCGAGGAUAUACAUGAGGAUCACCCAUGUGAAAGAAAAAUAAAAAAAAAAAAAGUAGAAGGCGCUAAAA	62.1	58.4		
ACUCUACAUGAGGAUCACCCAUGUCGAGCCCAUCAAGGAUAUGGGUCUUGAUCGCGGGUGCCAGAAGGUGAUGGUU			43.9	47.1
UCACGGUAUGUAGGAUAUGCAUAGCAUUGCUAUGCAGAAGGACAUGAGGAUCACCCAUGUAUGUAUUCCAUACUAAUCCCGUGA	5.65	5.56		
GUUUUCGCAUGAGGAUAUGCUCGCAUUUUAAGAGCAGAAGGUAUGUCUUUAGACAUGAGGAUCACCCAUGUAUUUAUCAUUGAA				28.2
UGGAUGUAAGAGAAGGAGGACUUCAUGAGGAUCACCCAUGUGUUAGUACUUAGGAUAUUUGACAACAUGAGGAUCACCCAUGUC			75.6	67.8
GCGUUGUACGAGAAGGCCAAUACAUGAGGAUCACCCAUGUUAAGUUGUUUUGGAGGAUAUCGAUCACCUACAAUAAUGCAACGC	6.83	5.9		
CUUCUGUGAGGAUAUGUUAGUUCCCAGCAAAUCGCUGGGAGACAGAAGGCACAUGAGGAUCACCCAUGUGGGCG	39.2	221		

Sequence	apparent Kd [1] [nM]	apparent Kd [2] [nM]	apparent Kd [3] [nM]	apparent Kd [4] [nM]
AGGAUCCUAUCAAGACAAAUGUACAUGAGGAUCACCCAUGUGCAGGAUAUAGCUAGUUACGGUGGCUAGAAGGGCACACCAAAA	6.72	14.3		
AAAAAAAAGGGUGAGGAUAUCGAAAAAAAAACAUGAGGAUCACCCAUGUGAAAAAAAAAAAAAUGCGAGAAGGCACUAAAAAAAAA			151	45.6
UUAUUACGAGGAUAUCGUUUUUAUCACAUGAGGAUCACCCAUGUUGUUUAUGUUUCGUUUCGAGAAGGCGUUUGUU	27.6	19.9		
CCCGCGAUGUCAGGAUAUAGUCGGAGGUUCAGACUAGAAGGGACAUGAGGAUCACCCAUGUGCGUGAAAAUUUAAAACCUAGGU	51.5	191		
GUGCGAGCCACAGGAUAUCUACAGAUUUAUCGUAGAGAAGGGUGACCUCGUGCACCACAUGAGGAUCACCCAUGUAACUAGGCG			19.6	36.3
UGGUACUAGGGAGGAUAUGGGAAGAUACAUGAGGAUCACCCAUGUUUAAGAAUGCUGAGAGGCAACUAGAAGGCCCUAGUACCU			439	20.9
AUCCUGCGAGGAUAUACAUAAUUUUUUUCGUUUUGACUCGAACAUGAGGAUCACCCAUGUAGAAGGUGCUACAC	33.7	30.1		
GGGCUGUCAGGAUAUUUUGGGCCCGGGUAAACCCGGGCCCGGGAGAAGGGACAUGAGGAUCACCCAUGUGGCCC	34.7	37.3		
UGAAAUCAUGUAGGAUAUGCAUGGCGAAGCUACGCAGAAGGACAUGAGGAUCACCCAUGUUAUAGCUACCCAGUUUGGUGGCAA	49.8	151		
AAAUAUAAUGAGGAUAUCGUACUGGAUAUAGUGCGAGAAGGCAUUACAUGAGGAUCACCCAUGUUUUGUUGGGA	30.8	89.5		
GGUGCGUAUGUGAGGAUAUGCUGGUCCUUGGAUCAGCAGAAGGCACAUGAGGAUCACCCAUGUGGUGUCGUACA	347	40.1		
GGGUACAUCGGAGGAUAUCAUGUAAAUACAUGAGGAUCACCCAUGUCGAUGGAGACAUCGGAGAUUGAGAAGGCCGAUGUACCG			452	25.9
GCGAAUCAGUGAGGAUAUACAUAAUUUAUACCUGUAGAAGGCACAAACCUCAAGACAUGAGGAUCACCCAUGUGACAUAUCGCU	43.3	66.8		
AGGAAACAUGAGGAUCACCCAUGUAAAAAAGUGGGAGGAUAUACUAGAAGAAACAAAAUAGUAGAAGGCCUAAAAA			47.3	24.9
UUAAAUCAUGUAGGAUAUGCAUGGCGAAGCUACGCAGAAGGACAUGAGGAUCACCCAUGUUCUAGCUACCGGAUACGGUGGCAA	21.5	87.4		
CUAAGUGCCGGAGGAUAUACAUGAGGAUCACCCAUGUCAGUCUGUUUACAUGUAGAAGGCCGGCGAACAAAGAACUUGCCACGA	43.8	242		
UUUAGUUUAGGAUAUGUAGACAUUAACAUGAGGAUCACCCAUGUAGAUCCUGAAUUGGCUACAGAAGGGAGCAUUU	290	314		
AACCUGGUAAAUAAACUCAAUUACAUGAGGAUCACCCAUGUAUAGGAUAUGCAGUGGAAUACACUGCAGAAGGAUACAUCCAGG	18	60.9		
GAGGAGGUAGGAUAUACGAUAAUAUAGGGUAGAUAUAUAACACAUGAGGAUCACCCAUGUAGAAGGACCAGGAG	34.4	62.4		
GGGCCCGGUGUGAGGAUAUUGGGUCUGAAAGGGCUCGAGAAGGCACAUGAGGAUCACCCAUGUAAGCCGGGCCC	16.7	13.7		
GACACUAUGUUUGUCAGAUAGAGAGAGGAUAUGGCUCAUGAGACAUGAGGAUCACCCAUGUAUAAUCAGAAGGCUCGAGUACGA			11.5	9.17
CCGGCUUAGGAGGAUAUAGGAGUCGAUAGACACCUAGAAGGCCUAACAUGAGGAUCACCCAUGUGUCCUACCGG	17.8	61.5		
GAUCCUUCUGUUAGGAUAUGCUUUGGGCUUCCGCAGCAGAAGGAACAUGAGGAUCACCCAUGUCCAAUACCAUC	42.6	41.8		
CUUUCUUGCAAGGAUAUGCAAUUUAUUAUUUAUGCAGAAGGUGCUACAUGAGGAUCACCCAUGUUUCUGGGUUU	146	208		
